Sampled rows, rich in hits. Any-hit rate of the full collection: about 1.6%.
DNA FID counter = compounds displacing fluorescent DNA intercalator, primary screen, artefact control for HCV NS3 helicase inhibitor project, biochemical, FID fluorescence; 290,000 tested, 0.17% active; AID 1845, 2009; DNA fluorescent intercalator displacement; inhibition, % at 7.9 µM; in the data active means inhibition above about 37%;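 further: 0% = vehicle and 100% = reference compound; higher means more ethidium bromide displaced from hairpin DNA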
core dimer inh = inhibitors of HCV core protein dimerization, primary screen, biochemical, TR-FRET, high-throughput | TR-FRET GST/Flag-core106 dimerization, 1536-well | inhibition, % at 5 µM | 300,000 tested, 0.33% active;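 active means inhibition above the mean of all tested compounds plus 3 SD, set per screening campaign, cut at about 45% in these data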
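System – GST-tagged and Flag-tagged HCV core protein residues 1-106 · Repeats – one well for each compound · Technique – TR-FRET 671 and 617 nm emission · Doses – one concentration, 5 µM, in 0.5% DMSO · Times – 4 h, 22.5 °C incubation · Also added – Eu donor and XL665 acceptor anti-tag antibodies · Measure – percent inhibition of core106 dimerization signal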
IMP-1 inhibitor = IMP-1 metallo-beta-lactamase inhibitors, primary screen, biochemical, epi-absorbance readout, Pseudomonas aeruginosa enzyme | purified IMP-1, nitrocefin hydrolysis, epi-absorbance fluorescence | 290,000 tested, 0.45% active | inhibition, % at 5.6 µM;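 active means inhibition above the mean plus 3 SD of all compounds in the same screening run, cut at about 4.5% in these data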;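 further: 0% = IMP-1 with DMSO and 100% = DMSO wells lacking enzyme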
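Material – recombinant IMP-1 enzyme, purified · Amount – IMP-1 0.2 nM before substrate addition · Medium – HEPES buffer pH 7.1 with ZnSO4 and Brij 35 · Timing – 25 °C, 15 min preincubation, 25 min reaction · Measured by – plate fluorescence quenching by hydrolysis product, ex 480/em 530 nm · Read-out – percent enzyme inhibition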
VIM-2 inhibitor = VIM-2 metallo-beta-lactamase inhibitors, primary screen, biochemical, epi-absorbance readout, Pseudomonas aeruginosa enzyme | purified VIM-2, nitrocefin hydrolysis, epi-absorbance fluorescence | inhibition, % at 5.6 µM | 290,000 tested, 0.89% active | AID 1527, 2009;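 active means inhibition above the mean of all tested compounds plus 3 SD, cutoff set per screening run, cut at about 7.5% in these data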;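 further: red hydrolysis product quenches plate fluorescence so inhibitors raise well fluorescence; 0% = enzyme with DMSO and 100% = DMSO without enzyme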
Starred values were filed as active, the others as inactive; . = no result given.

SMILES	DNA FID counter	core dimer inh	IMP-1 inhibitor	VIM-2 inhibitor
Cc1ccc(-c2nc(N/N=C/c3ccncc3)c3ccccc3n2)cc1	-4	-1	-2	0
CC(=O)c1cccc(N(CC(=O)Nc2ccc(F)cc2F)S(C)(=O)=O)c1	-5	0	-6	-2
CCCCn1c2nc3ccccc3nc2c2c(=O)n(-c3ccccc3)cnc21	-2	6	-3	-2
COc1ccc(OC)c(C2NC(=O)NC(C)=C2C(=O)Nc2ccc(C)cc2C)c1 (configuration not stated)	-15	0	-1	0
N=c1c(S(=O)(=O)c2ccccc2)cc2c(=O)n3ccccc3nc2n1Cc1ccco1	-4	87*	-2	2
O=C1/C(=C/c2ccco2)SC(=S)N1CC1CCCO1 (configuration not stated)	-10	17	5.4*	0
Cc1ccc(C(=O)Nc2ccc(N3CCN(C)CC3)cc2)cc1	3	2	-7	9.7*
COC(=O)c1cc2c(=O)c3ccccc3oc2nc1C	-4	.	-4	6
O=C1NC(c2ccccc2)(C(F)(F)F)SC2=NCCCN12 (configuration not stated)	-8	-7	-5	7
CC1CCN(S(=O)(=O)c2cccc(S(=O)(=O)N3CCOCC3)c2)CC1	-10	2	5.4*	-2
Nc1c(C(=O)NC2CC2)sc2nc3c(c(-c4ccco4)c12)CC/C3=C/c1ccco1	-3	104*	0	-1
O=C(O)C(CCCCN1C(=O)c2ccccc2C1=O)N1C(=O)c2ccccc2C1=O (configuration not stated)	-28	2	18*	5
CCC(NS(=O)(=O)c1ccc(C)cc1)C(=O)N1CCN(c2ccccn2)CC1 (configuration not stated)	-17	-1	4.5*	-2
CCCS(=O)(=O)C/C(N)=N/OC(=O)c1ccccc1Cl	6	2	8.3*	-1
O=C1C2C(C(=O)N1/N=C/c1cc([N+](=O)[O-])c(O)cc1O)C1C=CC2C12CC2 (configuration not stated)	-3	-1	-3	-3
CCCCNC(=O)CSc1nnc(Cc2ccccc2)n1CC	-16	-10	4.5*	-1
Cc1c(C)c2ccc(OC(C)C(=O)NC3CC(C)(C)NC(C)(C)C3)cc2oc1=O (configuration not stated)	12	-4	-2	7
CCOC(=O)C1CCCN(C(=O)c2cc(-c3ccc(F)cc3)nc3ccccc23)C1 (configuration not stated)	-34	5	-3	-3
CC(C)CCN1CC(O)=C(c2nc(-c3ccc(Cl)cc3)cs2)C1=N	-1	10	-3	1
Cc1cccc(NC(=S)N2CCN(S(=O)(=O)c3ccc(F)cc3)CC2)c1	-21	-5	-2	-1
CCN(CC)C(=O)Oc1ccc(Cl)c2ccccc12	-8	3	-4	0
O=C(O)Cc1sc(-c2ccccc2Cl)nc1-c1ccccc1	-31	-6	-2	1
CNc1ccc(Br)cc(C(=O)/C=C/c2ccc3c(c2)OCO3)c1=O	-4	56*	9.2*	6
Cc1ccc(/C=C2/SC(=O)NC2=S)o1	-5	.	5.3*	4
CCOc1ccc(-c2c(C#N)c(N)nc3c2c(=O)n(C)c(=O)n3C)cc1OC	0	0	7.6*	-2
SMILES	DNA FID counter	core dimer inh	IMP-1 inhibitor	VIM-2 inhibitor
O=S(=O)(NCc1ccccc1)c1ccc2c(c1)OCCO2	-2	-1	0	-1
O=C1/C(=C/c2ccncc2)SC(=S)N1C1CCCCC1	0	0	2	1
COc1cc(NC(=O)C(=O)NCCN2CCNCC2)c(OC)cc1Cl	4	-1	-2	10*
Cc1ccc(S(=O)(=O)N(C)c2nc3ccccc3[nH]c2=S)cc1	6	7	8.7*	2
O=C(O)C1Nc2c(C(=O)N3CCOCC3)cccc2C2C=CCC12 (configuration not stated)	-31	12	-3	-1
COc1cc(OC)cc(C(=O)c2c(C)c(C#N)c3ccccn23)c1	-7	.	-2	7.8*
O=C1CSC(=S)N1/N=C/c1c(F)cccc1F	-10	3	12*	-2
CCCCN(CCCNC(=O)Cn1ncc2ccsc2c1=O)Cc1ccccc1	-7	-3	-1	-2
O=C(NCCc1ccccn1)C(F)(F)C(F)(F)C(F)(F)C(F)(F)C(F)(F)C(F)F	-6	-6	-1	1
Cc1ccc2cc(CN(CCCN(C)C)C(=S)NCc3ccccc3)c(=O)[nH]c2c1C	14	-4	-2	9.8*
C(C#CCCCCCCCCC[n+]1ccccc1)#CCCCCCCCCC[n+]1ccccc1	43*	-7	4	-1
CCN=C1S/C(=C\c2ccc(-c3cccc(C(=O)O)c3)o2)C(=O)N1CC	-14	-14	-1	-4
COc1cc2nc(=S)n(CCCN3CCOCC3)c(N)c2cc1OC	45*	.	-2	-3
Cc1nc2ccccc2nc1N/N=C/c1ccc(O)cc1	-6	-4	-1	7.8*
CCc1ccc(NC(=O)CN(CC(=O)Nc2ccc(CC)cc2)CC(C)O)cc1 (configuration not stated)	-30	-18	18*	2
O=C1CSC(=S)N1/N=C/c1cccc(C(F)(F)F)c1	-21	11	8.9*	-2
O=C(Nc1ccccc1C(=O)O)c1ccc(CN2C(=O)c3ccccc3C2=O)cc1	3	0	-3	0
Cc1ccccc1Nc1nnc(SCC(=O)NCc2ccco2)s1	-5	36	-3	-1
O=C(N/N=C\C=C\c1ccc(Br)cc1)c1ccc2c(c1)OCO2	-10	-4	25*	0
C#CCOCCOCCOCCNc1nc(N2CCN(C(=O)[C@H](CCCCN)n3cc([C@@H](N)C(C)CC)nn3)CC2)nc(N2CCN(C(=O)[C@H](CCCCN)n3cc([C@@H](N)CO)nn3)CC2)n1 (some centres not stated)	66*	8	-1	1
COc1ccc(Nc2c3c(nc4ccc(C)cc24)CCC3)cc1	-4	22	-3	9.1*
COc1ccc(-c2cc(C(F)(F)F)n3nc(C(=O)NCc4ccco4)cc3n2)cc1OC	-18	10	-1	8.7*
O=C(CSc1nnc(Cn2nnc(-c3ccccc3)n2)n1-c1ccccc1)Nc1ccccc1	-22	4	4.7*	-1
NC(=O)SC/C(=N\S(=O)(=O)c1ccccc1)Nc1ccccc1	0	0	-3	-3
COc1cc(Cn2ccnc2)c(OC)cc1Cn1ccnc1	7	-1	-1	-1
COc1ccc(-c2noc(-c3ccccc3Cl)n2)cc1OC	-7	7	-5	0
O=C(c1ccccc1)c1ccc2nc(-c3ccco3)c(-c3ccco3)nc2c1	-18	47*	1	-1
COC(=O)c1sc2cnccc2c1N	3	-5	1	2
COc1cc(/C=C2\N=C(c3ccccc3)OC2=O)ccc1OC(C)=O	-24	-6	0	3
Cc1sc2ncnc(NCC(c3ccco3)N3CCCC3)c2c1C (configuration not stated)	10	1	-1	11*
